In ChEMBL document CHEMBL3085764, “Azole-carbodithioate hybrids as vaginal anti-Candida contraceptive agents: design, synthesis and docking studies” (Eur J Med Chem, 2013):
Converted amounts (≈) assume the structure as drawn.

Legend:
[1] = tested on: Cryptococcus neoformans; assay: Antifungal activity against Cryptococcus neoformans after 48 hrs by broth microdilution technique; format: functional, organism-based
In short: (§1)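 MIC by broth microdilution following NCCLS guidelines, in RPMI 1640 buffered with MOPS. Starting inoculum 1-5 × 10^3 CFU/mL. Plates incubated at 35 °C. MIC and IC50 read spectrophotometrically at 492 nm after 48 h.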

[2] = tested on: HeLa; assay: Cytotoxicity against human HeLa cells after 5 hrs by LDH assay
[3] = Spermicidal activity in human semen assessed as sperm immobilization at 0.1 % w/v up to 30 seconds by phase contrast microscopy; format: functional
[4] = Spermicidal activity in human semen assessed as sperm immobilization at 1.0 % w/v up to 30 seconds by phase contrast microscopy; format: functional
[5] = tested on: Candida albicans; assay: Antifungal activity against Candida albicans after 48 hrs by broth microdilution technique; format: functional, organism-based; in short: as §1
[6] = tested on: Candida albicans; assay: Antifungal activity against Candida albicans clinical isolate CDRI after 48 hrs by broth microdilution technique; format: functional, organism-based; in short: as §1
[7] = tested on: Candida albicans; assay: Antifungal activity against Candida albicans clinical isolate after 48 hrs by broth microdilution technique; format: functional, organism-based; in short: as §1
[8] = tested on: Candida albicans; assay: Antifungal activity against Candida albicans ATCC 10231 after 48 hrs by broth microdilution technique; format: functional, organism-based; conditions: ATCC 10231, 48 h; in short: as §1
[9] = tested on: Escherichia coli; assay: Antibacterial activity against Escherichia coli ATCC 9637 after 48 hrs by broth microdilution technique; format: functional; conditions: ATCC 9637, 48 h
In short: (§2)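 Broth microdilution following NCCLS guidelines in Mueller Hinton broth. Inoculum held at 1-5 × 10^3 cfu/mL. Plates incubated at 35 °C in a moist, dark chamber for 48 h. MIC and IC50 read spectrophotometrically at 492 nm.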

[10] = tested on: Candida parapsilosis; assay: Antifungal activity against Candida parapsilosis ATCC 22019 after 48 hrs by broth microdilution technique; format: functional, organism-based; conditions: Lodderomyces parapsilosis, ATCC 22019, 48 h; in short: as §1
[11] = tested on: Sporothrix schenckii; assay: Antifungal activity against Sporothrix schenckii after 48 hrs by broth microdilution technique; format: functional, organism-based; in short: as §1
[12] = Growth inhibition of Lactobacillus acidophilus after 72 hrs by colony counting method
In short: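 Rogosa SL agar plates (7.5%, 0.132% acetic acid), with or without compound, inoculated with L. acidophilus (~70 […]/10 cm²). Incubated 72 h at 37 °C in 5% CO2/95% air. Colony number and size recorded. Value = average colony size (% of control) × colony number / 100.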

[13] = tested on: Klebsiella pneumoniae; assay: Antibacterial activity against Klebsiella pneumoniae after 48 hrs by broth microdilution technique; format: functional; in short: as §2
[14] = tested on: Staphylococcus aureus; assay: Antibacterial activity against Staphylococcus aureus ATCC 25923 after 48 hrs by broth microdilution technique; format: functional; conditions: ATCC 25923, 48 h; in short: as §2
[15] = tested on: Trichomonas vaginalis; assay: Trichomonacidal activity against Trichomonas vaginalis after 48 hrs by trypan blue exclusion assay; format: functional; conditions: read-out: MEC
In short: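 T. vaginalis in log phase, grown in TYM with 10% FCS, vitamin mixture and penicillin/streptomycin at 37 °C. DMSO stocks ([…]) serially diluted in TYM down to 0.1 µg/mL; DMSO/TYM vehicle controls. 5 × 10^4 trophozoites added and incubated anaerobically at 37 °C. Viability checked by trypan blue from 3 to 48 h. MIC = lowest concentration killing all cells by 48 h. Three repeats.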

[16] = tested on: Trichophyton mentagrophytes; assay: Antifungal activity against Trichophyton mentagrophytes after 48 hrs by broth microdilution technique; format: functional, organism-based; in short: as §1
[17] = tested on: Pseudomonas aeruginosa; assay: Antibacterial activity against Pseudomonas aeruginosa ATCC BAA-427 after 48 hrs by broth microdilution technique; format: functional; conditions: ATCC BAA-427, 48 h; in short: as §2
[18] = tested on: Aspergillus fumigatus; assay: Antifungal activity against Aspergillus fumigatus after 48 hrs by broth microdilution technique; format: functional, organism-based; in short: as §1
[19] = tested on: Candida albicans; assay: Antifungal activity against Candida albicans MTCC 183 after 48 hrs by broth microdilution technique; format: functional, organism-based; conditions: MTCC 183, 48 h; in short: as §1

SMILES	IC50 [1]	IC50 [2]	Activity [3]	Activity [4]	IC50 [5]	IC50 [6]	IC50 [7]	IC50 [8]	MIC [9]	IC50 [10]	IC50 [11]	IC50 [12]	MIC [13]	MIC [14]	minimal effective concentration [15]	IC50 [16]	MIC [17]	IC50 [18]	IC50 [19]
CSC(=S)n1cncn1	> 50 µg/mL	53.7 µg/mL (≈ 337 µM)	0%	100%	1.43 µg/mL (≈ 8.98 µM)	> 50 µg/mL	> 50 µg/mL	38 µg/mL (≈ 239 µM)	≥ 50 µg/mL	> 50 µg/mL	4.34 µg/mL (≈ 27.3 µM)	39.54 µg/mL (≈ 248 µM)	≥ 50 µg/mL	≥ 50 µg/mL	> 200 µg/mL	> 50 µg/mL	≥ 50 µg/mL	> 50 µg/mL	31.2 µg/mL (≈ 196 µM)
CCCCCCCCCc1ccc(OCCOCCOCCOCCOCCOCCOCCOCCOCCO)cc1 [NONOXYNOL 9]	–	37 µg/mL (≈ 60 µM)	100%	100%	–	–	–	–	–	–	–	21 µg/mL (≈ 34 µM)	–	–	37.4 µg/mL	–	–	–	–
C=CCSC(=S)n1ccnc1	5.75 µg/mL (≈ 31.2 µM)	–	0%	100%	> 50 µg/mL	3.94 µg/mL (≈ 21.4 µM)	1.8 µg/mL (≈ 9.77 µM)	7.26 µg/mL (≈ 39.4 µM)	≥ 50 µg/mL	2.09 µg/mL (≈ 11.3 µM)	4.96 µg/mL (≈ 26.9 µM)	–	≥ 50 µg/mL	≥ 50 µg/mL	> 200 µg/mL	4.43 µg/mL (≈ 24 µM)	≥ 50 µg/mL	> 50 µg/mL	6.79 µg/mL (≈ 36.8 µM)
Cc1nccn1C(=S)SCCCC#N	> 50 µg/mL	–	0%	95%	36 µg/mL (≈ 160 µM)	47.7 µg/mL (≈ 212 µM)	> 50 µg/mL	> 50 µg/mL	≥ 50 µg/mL	> 50 µg/mL	> 50 µg/mL	–	≥ 50 µg/mL	≥ 50 µg/mL	> 200 µg/mL	24.9 µg/mL (≈ 111 µM)	≥ 50 µg/mL	> 50 µg/mL	41 µg/mL (≈ 182 µM)
CSC(=S)n1ccnc1C	9.1 µg/mL (≈ 52.8 µM)	–	0%	100%	7.24 µg/mL (≈ 42 µM)	> 50 µg/mL	25.9 µg/mL (≈ 151 µM)	36.8 µg/mL (≈ 214 µM)	≥ 50 µg/mL	> 50 µg/mL	4.41 µg/mL (≈ 25.6 µM)	–	≥ 50 µg/mL	≥ 50 µg/mL	> 200 µg/mL	11.7 µg/mL (≈ 67.8 µM)	≥ 50 µg/mL	> 50 µg/mL	37.3 µg/mL (≈ 216 µM)
CSC(=S)n1ccnc1	> 50 µg/mL	–	0%	100%	5.75 µg/mL (≈ 36.3 µM)	> 50 µg/mL	> 50 µg/mL	> 50 µg/mL	≥ 50 µg/mL	> 50 µg/mL	> 50 µg/mL	–	≥ 50 µg/mL	≥ 50 µg/mL	> 200 µg/mL	> 50 µg/mL	≥ 50 µg/mL	> 50 µg/mL	> 50 µg/mL
CCCCSC(=S)n1ccnc1	3.79 µg/mL (≈ 18.9 µM)	48.7 µg/mL (≈ 243 µM)	80%	100%	1.29 µg/mL (≈ 6.44 µM)	6.17 µg/mL (≈ 30.8 µM)	1.53 µg/mL (≈ 7.64 µM)	3.5 µg/mL (≈ 17.5 µM)	≥ 50 µg/mL	1.94 µg/mL (≈ 9.68 µM)	> 50 µg/mL	45.64 µg/mL (≈ 228 µM)	≥ 50 µg/mL	≥ 50 µg/mL	> 200 µg/mL	> 50 µg/mL	≥ 50 µg/mL	–	5.41 µg/mL (≈ 27 µM)
CCCCSC(=S)n1ccnc1C	5.57 µg/mL (≈ 26 µM)	85.5 µg/mL (≈ 399 µM)	0%	100%	1.34 µg/mL (≈ 6.25 µM)	7.64 µg/mL (≈ 35.6 µM)	2.12 µg/mL (≈ 9.89 µM)	5.09 µg/mL (≈ 23.7 µM)	≥ 50 µg/mL	> 50 µg/mL	5.71 µg/mL (≈ 26.6 µM)	220 µg/mL (≈ 1030 µM)	≥ 50 µg/mL	≥ 50 µg/mL	> 200 µg/mL	2.02 µg/mL (≈ 9.42 µM)	≥ 50 µg/mL	23.8 µg/mL (≈ 111 µM)	4.69 µg/mL (≈ 21.9 µM)
CCCCCCCCCCCCCCCCSC(=S)n1ccnc1	> 50 µg/mL	–	0%	100%	> 50 µg/mL	> 50 µg/mL	> 50 µg/mL	> 50 µg/mL	≥ 50 µg/mL	> 50 µg/mL	> 50 µg/mL	–	≥ 50 µg/mL	≥ 50 µg/mL	> 200 µg/mL	18.4 µg/mL (≈ 50 µM)	≥ 50 µg/mL	> 50 µg/mL	> 50 µg/mL
CCCCSC(=S)n1cnc2ccccc21	> 50 µg/mL	–	0%	100%	6.39 µg/mL (≈ 25.5 µM)	37.4 µg/mL (≈ 149 µM)	> 50 µg/mL	> 50 µg/mL	≥ 50 µg/mL	> 50 µg/mL	> 50 µg/mL	–	≥ 50 µg/mL	≥ 50 µg/mL	> 200 µg/mL	1.4 µg/mL (≈ 5.59 µM)	≥ 50 µg/mL	> 50 µg/mL	21.8 µg/mL (≈ 87.1 µM)
